Experimental findings from ChEMBL document CHEMBL1135475, “One-pot synthesis of benzo[b]furan and indole inhibitors of tubulin polymerization” (J Med Chem, 2002) are described below.

One assay addresses Tubulin (Bos taurus) (UniProt Q6B856+Q862L2+Q862F3). The experiment in a line: Percent inhibition of 5 uM of [3H]colchicine binding to 1 uM of tubulin by 5 uM of compound after a 10 minute incubation at 37 degrees C. The format is protein assay. The essentials: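 Tubulin purified to electrophoretic homogeneity from bovine brain, used at 1.0 µM with [3H]colchicine and inhibitor both at 5.0 µM. […] At least two independent experiments per compound.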

Another assay addresses Tubulin (Bos taurus, UniProt Q6B856+Q862L2+Q862F3). The experiment in a line: Inhibition of tubulin (10 uM) polymerization, after a 20 min incubation at 30 degrees Centigrade. Format: functional.

Broadly, the inhibition is the share of the control response that was lost under treatment. Higher therefore signals a response far below the control. On Tubulin (Bos taurus), `COc1ccc(-c2oc3cc(OC)ccc3c2C(=O)c2cc(OC)c(OC)c(OC)c2)cc1` displayed an inhibition of 77%. Broadly, the IC50 is the concentration at which inhibition is half-maximal. Read a high IC50 as lower potency. Consider `COc1ccc(-c2oc3cc(OC)ccc3c2-c2cc(OC)c(OC)c(OC)c2)cc1`, for which, at Tubulin, the IC50 is greater than 40 µM. `COc1ccc2c(C(=O)c3cc(OC)c(OC)c(OC)c3)c(-c3ccc(OC)c(O)c3)sc2c1`: the inhibition at Tubulin (Bos taurus) was determined as 21%.
